Bioassay records deposited in PubChem by several laboratories.
Dynein cargo inh – blocks dynein driven cargo transport along microtubules; 3617.4 mouse cells, GR-EGFP nuclear translocation imaging; test concentration mostly 20 µM; stimulated with dexamethasone, 1 µM; active compounds read low; z-score, hits read low; actives 0.47% (n = 220,000); AID 1381;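 active = plate z-score of nuclear minus cytoplasmic receptor signal below a set negative limit, without overly bright fluorescence or cell loss, cut at about -3.5 in these data, passing the limit was not always enough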;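 note: z-score of nuclear minus cytoplasmic ring GR-EGFP intensity difference per well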
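Buffer or medium: tet-free, stripped-serum medium; Also added: dexamethasone, 1.0 µM final; Technique: high-content fluorescence imaging after fixation; Times: 48 h induction, 1 h compound, 30 min dex at 37 °C; Read-out: per-cell GR-EGFP intensity, nucleus versus surrounding cytoplasmic ring, well-averaged.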
ROMK primary – modulators of human ROMK potassium channel; P48048; Tet-inducible ROMK, thallium flux fluorescence; actives lie on both sides; B-score at 10 µM; actives 2% (n = 130,000);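 active = signal ratio slope over the read window, or its plate-corrected B-score, at least 3 SD from the plate mean, either direction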;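 note: B-score of the F/F0 ratio slope over 7 to 12 s after thallium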
KCC2 mod – modulates chloride dependent transport by human KCC2 | Q9H2X9 | KCC2 cells, thallium flux FluoZin-2 fluorescence | B-score of Tl+ flux slope (higher = more flux/activation; lower = inhibition) at 10 µM | actives 2.2% (n = 190,000) | AID 1456;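 active = thallium flux slope and its plate-corrected score both differing from the plate sample mean at a set confidence after two filtering rounds, in either direction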;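 note: slope of fluorescence scaled to starting intensity during 10 to 20 s after thallium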
Autophagy HCS – modulators of autophagy; MEF GFP-LC3 puncta imaging; test concentration mostly 10 µM; AID 463193; calls only at 10 µM (by protocol); actives 0.98% (n = 190,000);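 active = percentage of spot-positive cells more than 3 SD above its plate mean, without a fluorescence outlier flag or 80% toxicity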;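 note: spot-positive cell cutoff set from DMSO-treated cells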
DTT redox prof – compounds producing H2O2 with reducing agent – biochemical, NIH compound library profiling, artefact control for MLSCN library redox annotation, primary screen; DTT-dependent redox cycling H2O2, phenol red/HRP absorbance; 100% = 100 µM peroxide control, 0% = buffer; activation, % at 10 µM; actives 0.03% (n = 200,000); AID 878;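 active = activation of at least 50% relative to the plate's high and low controls in the primary single-dose screen; inactive = activation below 50%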;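 note: compound incubated with DTT at 0.8 mM final as the reducing agent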
An asterisk follows results filed as active; i = inactive; x = no result shown; + = active, no number. A selection: hits, their analogues and other compounds. The true share with any hit is near 4.1%.

SMILES	Dynein cargo inh	ROMK primary	KCC2 mod	Autophagy HCS	DTT redox prof
CCOC(=O)/C(=C\c1ccccc1)C(=O)c1cc(C(C)=O)c(Nc2ccccc2)s1	-0.35	0.26	-0.002	+	0
CSC(=S)N/N=C(\C)c1ccc(Br)cc1	-0.38	3.1*	84*	i	-1
N#Cc1ccc(C(=O)Nc2nnc(-c3cccs3)o2)cc1	-0.53	x	6.7*	i	0
CCCCn1c(SCC(=O)/C(C#N)=C(\C)N)nc2ccccc2c1=O	-0.72	3*	24*	i	0
O=C(NC1CC1)c1ccc(C2SCC(=O)N2Cc2ccccc2)cc1 (stereo unspecified)	0.69	-0.076	-2.2	i	-1
Cn1nnnc1NCc1cccc(Cl)c1Cl	0.22	0.032	0.94	i	-1
COc1ccc(-c2[nH]n(-c3ccc([N+](=O)[O-])cc3)c(=O)c2C=NCc2ccc(F)cc2)cc1	0.17	1.3	0.65	+	0
Cc1cccc(NC(=O)NNC(=O)c2cc(-c3ccccc3Cl)nc3ccccc23)c1	-2.1	x	-1.7	i	-13
CCCCN1/C(=C/c2ccc3ccccc3[n+]2CC)Sc2ccccc21	0.13	x	i	+	-1
O=C1NC(CCc2ccccc2)C(=O)N1Cc1ccc(Br)cc1 (stereo unspecified)	-0.63	-1.2	-0.0095	+	-1
Cc1ccc(/C=N\NC(=O)C2CC(=O)N(c3ccccc3)C2)o1 (stereo unspecified)	-0.29	x	0.76	x	x
N#C/C(=C/c1ccc(-c2ccc(S(N)(=O)=O)cc2)o1)c1nc2ccccc2s1	-5.4	0.18	-1.3	+	0
CCc1cc(C(=O)NNC(=S)Nc2cc(C)ccc2C)cs1	-0.81	x	10*	i	1
CCN(CC)CCN(C)c1ccc(N2C(=O)C3CC=CCC3C2=O)cc1[N+](=O)[O-] (stereo unspecified)	0.03	-0.74	-0.96	+	-1
O=C(NC(=S)NC1CCCCCC1)c1cncc(Br)c1	0.44	-0.057	48*	i	0
CCOC(=O)c1c(NC(=O)CCNCc2ccco2)sc2c1CCC2	-0.8	-0.5	-1.5	x	x
C=CCn1c(=S)[nH]c2ccc(Br)cc2c1=O	-0.43	x	52*	i	2
COc1ccc(C(=O)c2ccc(OC)c(N)c2)cc1N	1.1	x	0.37	+	2
CC1(C)Cc2nc3oc4c(NCCCN5CCOCC5)ncnc4c3cc2CO1	-0.046	x	-1.3	x	x
Cc1ccc(OCCN2C(=O)C(=O)c3cc(C)ccc32)cc1	0.0029	2	0.48	+	-1
CCSc1nnc(N(CCC#N)CCC#N)s1	-0.34	-5*	1.2	i	-4
Cc1cc(NNC(=O)c2cccc(C(F)(F)F)c2)nc2c1c(C)nn2C	-0.24	x	0	x	x
Cc1ccc(-c2nnc(CSc3nc(C(C)C)nc4sc(C)c(C)c34)o2)cc1	-0.042	-0.89	9.1*	i	2
COc1ccc(-c2csc(NC(=S)NC(=O)c3cccs3)n2)cc1Br	-0.29	x	x	x	x
CCOC(=O)Cc1csc(Nc2c(C)n(C)n(-c3ccccc3)c2=O)n1	0.011	x	1	i	1
SMILES	Dynein cargo inh	ROMK primary	KCC2 mod	Autophagy HCS	DTT redox prof
Cc1nn(-c2ccccc2)c2c1C(c1ccc(O)c(O)c1)N1C(=N2)C(Nc2ccccc2)=Nc2ccccc21 (stereo unspecified)	-3.1	x	-0.13	+	3
CC(C)C(NC(=O)C12CC3CC(CC(C3)C1)C2)C(=O)N/N=C/C1=C(N2CCOCC2)C(=C\c2ccc([N+](=O)[O-])cc2)/CC1 (stereo unspecified)	-3	x	0.66	+	0
COC(=O)c1ccc(NC(=O)CC2C(=O)N(c3ccc(C)cc3)C(=O)N2CC(C)C)cc1 (stereo unspecified)	0.59	0.38	x	i	0
COC(=O)COc1ccc2c(=O)c(-c3ccccc3)coc2c1	0.35	x	-3.7	x	x
COc1ccccc1C(N)=S	-0.88	0.075	0.27	i	0
CCn1c(-c2ccccc2O)n[nH]c1=S	0.77	x	-0.013	i	2
O=C(C[n+]1cccc(O)c1)Nc1ccc(Br)cc1	-0.63	-0.51	1.2	i	-3
CCOC(=O)N1CCC(n2c(=S)[nH]c3cc(OCC)c(OCC)cc3c2=O)CC1	0.45	0.022	0.14	+	0
CC(C)CC(=O)Nc1ccc2c(c1)OCO2	-0.49	0.042	-1	+	-1
COc1ccc(OCCNc2cc(N3CCCCC3)ccc2[N+](=O)[O-])cc1	0.1	x	-0.84	i	-7
Cc1nc(SCC(C)C)[nH]c(=O)c1Cc1ccccc1	0.48	-0.04	-0.18	+	0
S=c1[nH]c(-c2ccccc2)cs1	0.96	2.5*	50*	i	1
NNc1nc2c(-c3ccc(Cl)cc3)nnn2c2ccccc12	1.2	-0.35	0.49	+	-2
COc1ccc(S(=O)(=O)N(CC(=O)NC(C)C)Cc2ccccc2)cc1	-0.4	-0.31	x	i	0
Cc1ccc(NC2=Nc3ccccc3N3C2=Nc2c(c(C)nn2-c2ccccc2)C3c2ccc(O)c(O)c2)cc1 (stereo unspecified)	-0.61	x	-0.57	+	4
CCc1c(C)sc(NC(=O)c2cc(-c3ccco3)on2)c1C#N	0.062	2	x	i	0
O=C(NC1CCN(C(=O)N2c3ccccc3Sc3ccccc32)CC1)c1ccco1	1.1	x	1.3	+	-1
CCOC(=O)C(Sc1cc(-c2ccccc2)nc2ncnn12)C(C)=O (stereo unspecified)	-0.55	0.17	-0.16	x	x
CSc1ccccc1C(=O)N1CCc2ccccc2C1	2.3	0.88	-0.26	+	-1
COc1cc(/C=C(\C#N)c2nc3ccc(C)cc3[nH]2)c([N+](=O)[O-])cc1OC	-0.68	-1.4	x	i	-7
O=C(NCc1ccccc1)C(=O)Nc1nc(C23CC4CC(CC(C4)C2)C3)cs1	0.16	x	3.9*	i	0
Cc1ccc(S(=O)(=O)CCSc2nc(C)cc(C(F)(F)F)c2C#N)cc1	-1.4	-0.026	-0.35	+	-2
CCn1c(O)c(N=NC(=O)C(O)c2ccccc2)c2ccccc21 (stereo unspecified)	0.25	x	0.019	x	x
COCCOC(=O)c1[nH]c2c(c1C)C(=O)CC(c1ccccc1)C2 (stereo unspecified)	0.29	x	-0.042	+	1
CCOc1cc(-n2cnnn2)c(OCC)cc1NC(=O)c1cc2ccc(N(CC)CC)cc2oc1=O	-1.5	x	i	+	2
CN1C(=O)S/C(=C/c2ccccc2OCc2ccc(C(=O)O)cc2)C1=O	-1.1	-2.7*	-4.3*	i	-2
